pKi: −log10 of the molar value.
Legend:
[1] = target: Neuronal acetylcholine receptor (Rattus norvegicus) (UniProt P04757+P09483+P12389+P12390+P12392+P43144+Q9JLB5+P12391+P43143+P20420+Q05941); experiment: In vitro neuronal nAChRs evoked [3H]dopamine release was determined in rat striatal slices at concentration of 10e-6 M; format: functional
[2] = target: Neuronal acetylcholine receptor; experiment: In vitro binding affinity to neuronal nAChRs was determined by measuring the displacement of [3H]cytisine in rat brain; format: tissue-based
How it was run: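 Whole rat brain membrane preparation; displacement of [3H]cytisine from neuronal nAChRs. Binding normalised to equilibrium dissociation constants (Ki). Values are means ± SEM.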

SMILES | Dopamine release [1] | pKi [2]
Cc1cc([C@H]2CCCN2)on1 | 43% | 6.48
Cc1cc([C@H]2CCCN2)sn1 | 61% | 7.29
CCc1cc([C@@H]2CCCN2C)on1 | 46% | 
Cc1cc([C@H]2CCCN2C)on1 | 95% | 
CN1CCC[C@@H]1c1cc(CO)no1 | 41% | 6.90
CCN1CCC[C@@H]1c1cc(C)no1 | 64% | 7.46
CCc1cc([C@@H]2CCCN2)on1 | 79% | 7.93
Cc1cc([C@@H]2CCCN2C)sn1 | 22% | 
CN1CCC[C@H]1c1cccnc1 | 126% | 
CCCCc1cc([C@H]2CCCN2C)on1 | 38% | 7.62
c1cncc([C@@H]2CCCN2)c1 | 155% | 
c1cncc([C@H]2CCCN2)c1 | 93% | 
Cc1cc([C@@H]2CCCN2)sn1 | 56% | 6.64
Cc1cc([C@H]2CCCN2C)no1 |  | 5.88
CCOC(=O)c1cc([C@H]2CCCN2C)on1 |  | 6.05
CN1CCC[C@@H]1c1cc(Cc2ccccc2)no1 | 30% | 8.13
Cc1cc([C@H]2CCCN2C)sn1 | 41% | 
CN1CCC[C@@H]1c1cc(C(F)(F)F)no1 | 92% | 8.21
CCCc1cc([C@H]2CCCN2C)on1 | 45% | 7.85
CCc1cc([C@H]2CCCN2)on1 | 30% | 6.26
CCc1cc([C@H]2CCCN2C)on1 | 78% | 8.12
COCc1cc([C@H]2CCCN2C)on1 | 51% | 7.66
CN1CCC[C@@H]1c1cccnc1 | 114% | 
Cc1cc([C@@H]2CCCN2)on1 | 111% | 8.13
CCCc1cc([C@H]2CCCN2)on1 |  | < 5.00
Cc1cc([C@@H]2CCCN2C)on1 | 85% | 
c1ccc(-c2cc([C@H]3CCCN3)on2)cc1 |  | < 5.00
CCCCc1cc([C@H]2CCCN2)on1 |  | 5.30
CN1CCC[C@@H]1c1cc(-c2ccccc2)no1 |  | 6.10

Reference: ChEMBL document CHEMBL1127302 (J Med Chem, 1994)
